The assay deals with Plasmodium yoelii. Briefly: Antimalarial activity against Plasmodium yoelii YM infected in BALB/c mouse assessed as mouse survival at 10 mg/kg, sc administered QD for 4 days starting at 96 hrs post infection by Giemsa-staining based microscopic analysis. It is filed as functional. The method, boiled down: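 Mice inoculated with 1×106 P. yoelii parasites. Subcutaneous dosing for 4 days starting 96 h post infection, given once daily or twice daily 8 h apart. Parasitemia followed on Giemsa-stained blood smears. Survival recorded at 40 days post infection; groups of n=3. DMSO-only mice served as untreated controls.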

Regarding `Cc1c(-c2ccc(Cc3ccc(OC(F)(F)F)cc3)cc2)[nH]c2cccc(F)c2c1=O`, the survival at 10 mg/kg worked out at 100%.

(Values after ChEMBL document CHEMBL4007417, “Target Elucidation by Cocrystal Structures of NADH-Ubiquinone Oxidoreductase of Plasmodium falciparum (PfNDH2) with Small Molecule To Eliminate Drug-Resistant Malaria” (J Med Chem, 2017).)
